In brackets after ≈: the same amount, converted by molar mass. Activity calls are given as the source filed them. The rule behind the calls is not given here.
Legend:
[1] = Antioxidant activity assessed as DPPH radical scavenging activity incubated for 30 mins under dark condition; type: functional
Method in brief: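 DPPH (100 µM) in ethanolic medium, stirred 30 min in the dark, absorbance at 517 nm. Compound varied from 0 to 160 µg/mL to find the concentration scavenging 50% of radicals. Three independent experiments, each in triplicate.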

[2] = Ratio of antifungal activity against Candida albicans ATCC 10231 to antifungal activity against Cryptococcus neoformans ATCC 32264; type: functional
[3] = tested on: Candida albicans; assay: Growth inhibition of Candida albicans ATCC 10231 at 62.5 ug/ml incubated for 48 hrs under dark condition by broth microdilution assay relative to amphotericin B; type: functional; conditions: ATCC 10231, 48 h, read-out: GI
Method in brief: (§1)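 Yeast broth microdilution (CLSI M27-A3), RPMI-1640, inoculum 1-5 x 10^3 CFU/mL, DMSO ≤1%, 48 h at 30 °C in a moist, dark chamber. […]. Triplicate; amphotericin B as positive control.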

[4] = tested on: Candida albicans; assay: Growth inhibition of Candida albicans ATCC 10231 at 3.9 ug/ml incubated for 48 hrs under dark condition by broth microdilution assay relative to amphotericin B; type: functional; conditions: ATCC 10231, 48 h, read-out: GI; method in brief: as §1
[5] = tested on: Candida albicans; assay: Antifungal activity against Candida albicans ATCC 10231 incubated for 48 hrs under dark condition by broth microdilution assay; type: functional; conditions: ATCC 10231, 48 h
Method in brief: (§2)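 Broth microdilution per CLSI M27-A3 in RPMI-1640. Inocula adjusted to 1-5 x 10^3 CFU/mL. Stocks in DMSO (≤1%), final 3.9-250.0 µg/mL. Incubated 48 h at 30 °C in a moist, dark chamber, read at OD 405. % inhibition computed from growth and sterility control wells, run in triplicate. MIC80/MIC50 taken from four-parameter logistic concentration-response curves; amphotericin B as positive control.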

[6] = tested on: Candida albicans; assay: Growth inhibition of Candida albicans ATCC 10231 at 250 ug/ml incubated for 48 hrs under dark condition by broth microdilution assay relative to amphotericin B; type: functional; conditions: ATCC 10231, 48 h, read-out: GI; method in brief: as §1
[7] = tested on: Candida albicans; assay: Growth inhibition of Candida albicans ATCC 10231 at 31.25 ug/ml incubated for 48 hrs under dark condition by broth microdilution assay relative to amphotericin B; type: functional; conditions: ATCC 10231, 48 h, read-out: GI; method in brief: as §1
[8] = tested on: Candida albicans; assay: Growth inhibition of Candida albicans ATCC 10231 at 125 ug/ml incubated for 48 hrs under dark condition by broth microdilution assay relative to amphotericin B; type: functional; conditions: ATCC 10231, 48 h, read-out: GI; method in brief: as §1
[9] = Antifungal activity against Cryptococcus neoformans ATCC 32264 incubated for 48 hrs under dark condition by broth microdilution assay; type: functional; method in brief: as §2
[10] = tested on: Candida albicans; assay: Growth inhibition of Candida albicans ATCC 10231 at 7.81 ug/ml incubated for 48 hrs under dark condition by broth microdilution assay relative to amphotericin B; type: functional; conditions: ATCC 10231, 48 h, read-out: GI; method in brief: as §1
[11] = tested on: Candida albicans; assay: Growth inhibition of Candida albicans ATCC 10231 at 15.62 ug/ml incubated for 48 hrs under dark condition by broth microdilution assay relative to amphotericin B; type: functional; conditions: ATCC 10231, 48 h, read-out: GI; method in brief: as §1
[12] = tested on: NCI-H226; assay: Selectivity index, ratio of IC50 for human CCD-19Lu cells to IC50 for human NCI-H226 cells; type: functional
Method in brief: (§3)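 Selectivity index equals IC50 in non-tumour CCD 19-Lu lung fibroblasts divided by IC50 in the tumour line. Both IC50s come from the 24 h MTT assay (read at 540 nm) over 1.0-1,000 µg/mL.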

[13] = Antioxidant activity assessed as fluorescent light-induced superoxide anion scavenging activity at 160 uM incubated for 10 mins by nitroblue tetrazolium dye based assay; type: functional
Method in brief: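 Superoxide generated photochemically in 50 mM phosphate buffer pH 7.8 with 13 mM L-methionine, 75 µM nitroblue tetrazolium, 100 µM EDTA and 2 µM riboflavin. Compound at 160 µM. 10 min at 25 °C under fluorescent light; dark controls. Read at 575 nm. Resveratrol as positive control; three independent experiments in triplicate.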

[14] = Antiproliferative activity against human CCD-19Lu cells after 24 hrs by MTT assay; type: cell-based
Method in brief: (§4)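 Cells grown in medium with 10% foetal bovine serum and 1% L-glutamine at 37 °C, 5% CO2, seeded at 1 x 10^5 cells/well. Exposed to compound at 1.0-1,000 µg/mL for 24 h. MTT added, absorbance read at 540 nm 3 h later. IC50 obtained by non-linear regression of viability data.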

[15] = Antiproliferative activity against human Hep2C cells after 24 hrs by MTT assay; type: functional, cell-based; method in brief: as §4
[16] = Antiproliferative activity against human NCI-H226 cells harboring TP53 mutant after 24 hrs by MTT assay; type: functional, cell-based; conditions: NCI-H226, 24 h; method in brief: as §4
[17] = Selectivity index, ratio of IC50 for human CCD-19Lu cells to IC50 for human Hep2C cells; type: functional; method in brief: as §3
[18] = Antioxidant activity assessed as DPPH radical scavenging activity at 160 uM incubated for 30 mins under dark condition; type: functional
Method in brief: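 Compound at 160 µM incubated with 100 µM DPPH in ethanolic medium, stirred in the dark for 30 min, read at 517 nm. Resveratrol as positive control. Three independent experiments, each in triplicate.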

[19] = Antioxidant activity assessed as fluorescent light-induced superoxide anion scavenging activity incubated for 10 mins by nitroblue tetrazolium dye based assay; type: functional
Method in brief: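 Riboflavin/light superoxide system: 50 mM phosphate pH 7.8, 13 mM L-methionine, 75 µM NBT, 100 µM EDTA, 2 µM riboflavin, compound 0-200 µg/mL. Fluorescent light for 10 min at 25 °C, dark controls, scavenging measured at 575 nm. Resveratrol as reference.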

[20] = Selectivity index, ratio of IC50 for human CCD-19Lu cells to IC50 for human TOV21G cells; type: functional; method in brief: as §3
[21] = Antiproliferative activity against human TOV21G harboring wild type TP53 cells after 24 hrs by MTT assay; type: functional, cell-based; method in brief: as §4
[22] = Potency index, ratio of resveratrol SC50 to compound SC50 for fluorescent light-induced superoxide anion scavenging activity

SMILES	SC50 [1] [µM]	inhibition of growth at 62.5 µg/mL [3] [%]	inhibition of growth at 3.9 µg/mL [4] [%]	MIC50 [5] [µg/mL]	MIC80 [5] [µg/mL]	inhibition of growth at 250 µg/mL [6] [%]	inhibition of growth at 31.25 µg/mL [7] [%]	inhibition of growth at 125 µg/mL [8] [%]	MIC50 [9] [µg/mL]	MIC80 [9] [µg/mL]	inhibition of growth at 7.81 µg/mL [10] [%]	inhibition of growth at 15.62 µg/mL [11] [%]	Activity [13]	IC50 [15] [µM]	Activity [18] [%]	SC50 [19] [µM]	further results
Brc1ccc2nc(-c3ccccc3)cc(-c3ccccc3)c2c1	> 250	17.2	1.16	125 (≈ 347 µM)	> 250	55.9	10.1	30.7	31.2 (≈ 86.6 µM)	> 250	2.57	7.33	< 10%	128	45 to 55	> 250	Ratio [2]: 4; Ratio IC50 [12]: 15; IC50 [14]: 669 µM; IC50 [16]: 43.4 µM; Ratio IC50 [17]: 5; Ratio IC50 [20]: 1; IC50 [21]: 531 µM
Cc1ccc(-c2cc(-c3ccccc3)c3cc(Br)ccc3n2)cc1	197	5.87	0	> 250	> 250	31.5	2.64	11.1	15.6 (≈ 41.7 µM)	> 250	0	3.04	Active	175	45 to 55	104	Ratio [22]: 2
